These results are taken from ChEMBL document CHEMBL1125478, “The discovery of (2S,3S)-cis-2-(diphenylmethyl)-N-[(2-methoxyphenyl)methyl]-1- azabicyclo[2.2.2]-octan-3-amine as a novel, nonpeptide substance P antagonisst” (J Med Chem, 1992).

For assay [1], the system named is Cavia porcellus. The experiment in a line: Inhibition of capsaicin-induced plasma extravasation in guinea pig ureter after intraperitoneal injection. It counts as functional. Conditions: ip. Put shortly:
(§1)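 Fasted male Hartley guinea pigs (300-400 g), pentobarbital-anaesthetised; Evans Blue 30 mg/kg iv, then capsaicin 30 μM, 10 mL intraperitoneally. Compound 10 mg/kg po 1 h prior. Ureter removed after 10 min, formamide-extracted 24 h at 60 °C, OD 600 nm.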

The subject of the next assay is Rattus norvegicus. The experiment in a line: Inhibition of SP-induced salvation after intraperitoneal administration of the durg at a concentration of 50 mg/kg in rats. It counts as functional. Conditions: ip. Put shortly:
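Fasted male Sprague-Dawley rats given compound 50 mg/kg ip in 0.05 N HCl, or saline, 30 min before SP 4.7 nmol/kg by tail vein under pentobarbital. Saliva collected on preweighed swabs until response subsided (about 4 min), weighed. Percent inhibition of SP response.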

The subject of assay [2] is Cavia porcellus. The experiment in a line: (§2) Inhibition of SP-induced plasma extravasation in guinea pig after peroral administration at a dose 15 mg/kg. It counts as functional. Particulars: route oral. A digest of the protocol:
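Male Hartley guinea pigs (350-400 g), pentobarbital-anaesthetised; Evans Blue 30 mg/kg iv, then 5 min later SP (20 nM, 50 μL/site) intradermally. Dorsal skin punches extracted in formamide 24 h, 60 °C; OD 600 nm.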

The species entered for assay [3] is Cavia porcellus. The experiment in a line: Ability to block SP-induced excitation of neurons in the locus coeruleus in guinea pig brain. It counts as functional.
In a further assay the target is T1, Substance-K receptor (Mesocricetus auratus, UniProt P51144).
T1 sequence (P51144 whole entry): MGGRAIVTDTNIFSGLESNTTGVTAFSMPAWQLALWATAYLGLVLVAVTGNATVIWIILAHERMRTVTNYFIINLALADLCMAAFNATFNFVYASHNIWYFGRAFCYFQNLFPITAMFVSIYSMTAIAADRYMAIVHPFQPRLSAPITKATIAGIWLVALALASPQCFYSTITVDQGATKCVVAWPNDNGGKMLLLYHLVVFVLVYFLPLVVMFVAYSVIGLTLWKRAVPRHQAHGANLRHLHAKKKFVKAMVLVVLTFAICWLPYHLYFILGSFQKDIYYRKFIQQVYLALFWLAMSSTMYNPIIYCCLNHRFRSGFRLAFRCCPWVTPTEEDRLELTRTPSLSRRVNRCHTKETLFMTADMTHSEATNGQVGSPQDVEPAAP
The experiment in a line: Inhibitory activity against [125I]neurokinin binding to Tachykinin receptor 2 in hamster urinary bladder.

Another assay deals with T2, Neuromedin-K receptor (Cavia porcellus, UniProt P30098).
T2 sequence (P30098 whole entry): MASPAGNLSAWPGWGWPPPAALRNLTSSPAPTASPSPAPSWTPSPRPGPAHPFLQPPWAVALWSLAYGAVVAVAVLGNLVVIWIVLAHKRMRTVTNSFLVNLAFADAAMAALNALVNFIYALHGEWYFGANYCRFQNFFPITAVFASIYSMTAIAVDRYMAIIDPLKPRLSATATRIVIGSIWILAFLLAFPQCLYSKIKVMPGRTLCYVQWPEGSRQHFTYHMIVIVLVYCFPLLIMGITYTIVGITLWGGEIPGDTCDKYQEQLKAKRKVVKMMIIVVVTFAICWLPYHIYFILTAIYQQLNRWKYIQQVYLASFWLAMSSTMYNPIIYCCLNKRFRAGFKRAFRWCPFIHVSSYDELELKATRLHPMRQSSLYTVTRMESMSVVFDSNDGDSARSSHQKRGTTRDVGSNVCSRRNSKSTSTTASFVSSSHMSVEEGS
The experiment in a line: Inhibitory activity against Tachykinin receptor 3 in guinea pig cortex [125I]-BH-eledoisin as radioligand. Put shortly: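 Guinea pig cortical membranes (6 mg/mL) in 50 mM Tris-HCl with 1 mM MnCl₂, 50 μg/mL chymostatin, 0.02% BSA and 0.1 nM [¹²⁵I]BH-eledoisin final, with test compound, 60 min at 22 °C. Nonsaturable binding defined with 1 μM eledoisin. Filtration and radioactivity counting.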

The test system of assay [4] is Cavia porcellus. Described as §2. Type of assay: functional. Particulars: route oral. A digest of the protocol:
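Male Hartley guinea pigs (350-400 g), pentobarbital-anaesthetised; Evans Blue 30 mg/kg iv, then 5 min later SP (20 nM, 50 μL/site) intradermally. Compound 15 mg/kg po 1 h before SP. Dorsal skin punches extracted in formamide 24 h, 60 °C; OD 600 nm. Percent inhibition or ED50 with 95% confidence limits.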
This is another data set of the same source.

The next assay concerns the target Substance-P receptor (Homo sapiens, UniProt P25103). The experiment in a line: Binding affinity towards Tachykinin receptor 1 in human IM-9 cells using [3H]-substance P as ligand. Type of assay: cell-based. Put shortly: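 Displacement of [³H]SP (0.5 nM final) from human IM-9 cell preparation in 50 mM TRIS-HCl pH 7.7 with MnCl2, BSA, bacitracin, leupeptin, […], phosphoramidon; 20 min, room temperature, dark. Filtration on polyethylenimine-soaked GF/B filters, scintillation counting. IC50 from six-point curves, duplicates; mean ± SEM of three experiments.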

The species named for assay [5] is Cavia porcellus. The experiment in a line: Inhibition of capsaicin-induced plasma extravasation after 10 mL injection of 30 uM capsaicin in to the peritoneal cavity of guinea pig ureter. Type of assay: functional. Put shortly: as §1

As a reminder, the ED50 is the dose that gives a 50% effect, or the effect in half of the subjects. One may read the inhibition in vivo as the drop in the measured response relative to a control, in per cent. What is called IC50 is the midpoint of a concentration-inhibition curve. A low value points to inhibition by little substance. As a reminder, the Inhibition is the drop in the measured response relative to a control, in per cent.

Sequence of Substance-P receptor (P25103 whole entry): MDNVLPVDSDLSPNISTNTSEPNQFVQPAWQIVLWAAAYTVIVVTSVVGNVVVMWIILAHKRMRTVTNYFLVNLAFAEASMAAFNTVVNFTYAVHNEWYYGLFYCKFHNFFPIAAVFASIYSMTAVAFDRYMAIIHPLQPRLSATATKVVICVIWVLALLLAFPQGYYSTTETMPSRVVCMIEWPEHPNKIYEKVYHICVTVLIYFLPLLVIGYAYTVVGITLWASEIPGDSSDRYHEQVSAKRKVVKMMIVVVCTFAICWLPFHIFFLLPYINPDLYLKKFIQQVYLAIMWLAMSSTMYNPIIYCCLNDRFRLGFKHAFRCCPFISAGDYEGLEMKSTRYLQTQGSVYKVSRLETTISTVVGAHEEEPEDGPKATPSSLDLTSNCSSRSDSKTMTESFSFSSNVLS

In turn, `COc1ccccc1CN[C@@H]1C2CCN(CC2)[C@@H]1C(c1ccccc1)c1ccccc1` had an ED50 in the assay with Cavia porcellus [1] of 6 mg/kg. In addition, the inhibition in vivo at 50 mg/kg with Rattus norvegicus is less than 66.9%. In the assay with Cavia porcellus [2], the inhibition in vivo at 15 mg/kg amounted to 39%.
As to `COc1ccccc1CN[C@H]1C2CCN(CC2)[C@H]1C(c1ccccc1)c1ccccc1` [CP-96345], the results for the IC50 in the assay filed under Cavia porcellus [3], at Substance-K receptor and on Neuromedin-K receptor were 0.09 µM, greater than 10 µM and greater than 10 µM, respectively. Moreover, the values for the ED50 with Cavia porcellus [1] and in the assay on Cavia porcellus [4] were 2.3 mg/kg and 4.4 mg/kg, respectively. Besides, the inhibition in vivo at 50 mg/kg with Rattus norvegicus is less than 76.2%.
Turning to `Clc1ccccc1CN[C@H]1C2CCN(CC2)[C@H]1C(c1ccccc1)c1ccccc1`, in the assay with Cavia porcellus [1], it took a dose of 7 mg/kg to reach the 50% effect level (ED50). The inhibition in vivo at 50 mg/kg in the assay with Rattus norvegicus was less than 43.9%. In addition, the inhibition in vivo at 15 mg/kg with Cavia porcellus [2] is 38%.
`COc1ccccc1CN[C@H]1C2CCC(CC2)[C@H]1C(c1ccccc1)c1ccccc1` yielded an IC50 at Substance-P receptor greater than 32 µM. The Inhibition in the assay filed under Cavia porcellus [5] is -67%. Further, the inhibition in vivo at 15 mg/kg in the assay on Cavia porcellus [2] was -9%.
Consider `COc1ccccc1CN(C)[C@H]1C2CCN(CC2)[C@H]1C(c1ccccc1)c1ccccc1`, for which the Inhibition in the assay listed under Cavia porcellus [5] is -13%. Besides, the inhibition in vivo at 15 mg/kg with Cavia porcellus [2] was 13%.
On to `CCc1ccccc1CN[C@H]1C2CCN(CC2)[C@H]1C(c1ccccc1)c1ccccc1`, for which the IC50 at Substance-P receptor turned out to be 0.0167 µM. The molecule also had an ED50 with Cavia porcellus [1] of 4 mg/kg. In the assay with Rattus norvegicus, the inhibition in vivo at 50 mg/kg turned out to be 16.7%. For the same molecule, the inhibition in vivo at 15 mg/kg with Cavia porcellus [2] came out at 79%.
Consider `COc1ccccc1CN[C@H]1C2CCN(CC2)[C@@H]1C(c1ccccc1)c1ccccc1`, for which the inhibition in vivo at 50 mg/kg with Rattus norvegicus turned out to be 11.3%. In the assay filed under Cavia porcellus [5], the Inhibition was found to be 18%. In the assay on Cavia porcellus [2], the inhibition in vivo at 15 mg/kg was 28%.
In the same order, the values of `Clc1cccc(CN[C@H]2C3CCN(CC3)[C@H]2C(c2ccccc2)c2ccccc2)c1` are less than 52.8%, 23% and -6%.
Regarding `c1ccc(CN[C@H]2C3CCN(CC3)[C@H]2C(c2ccccc2)c2ccccc2)cc1`, the IC50 on Substance-P receptor was determined as 0.016 µM. Besides, the inhibition in vivo at 50 mg/kg with Rattus norvegicus came to 0%. Moreover, in the assay listed under Cavia porcellus [5], the Inhibition is listed as -21%. Moreover, the inhibition in vivo at 15 mg/kg with Cavia porcellus [2] is -9%.
In the same order, the values of `COc1ccccc1CN[C@H]1C2CCN(CC2)[C@H]1Cc1ccccc1` are 0.487 µM, 0%, -30% and 35%.
Regarding `Clc1ccc(CN[C@H]2C3CCN(CC3)[C@H]2C(c2ccccc2)c2ccccc2)cc1`, in the assay on Rattus norvegicus, the inhibition in vivo at 50 mg/kg is less than 27%. Further, in the assay listed under Cavia porcellus [5], the Inhibition stood at 34%. Also, in the assay on Cavia porcellus [2], the inhibition in vivo at 15 mg/kg came to 8%.
